# Measurements reported in ChEMBL document CHEMBL4680218, “Design and synthesis of tripeptidyl furylketones as selective inhibitors against the β5 subunit of human 20S proteasome” (Eur J Med Chem, 2020).
# Target: T1, Proteasome Macropain subunit MB1 (Homo sapiens) (UniProt P28074)
# T1 sequence (whole entry): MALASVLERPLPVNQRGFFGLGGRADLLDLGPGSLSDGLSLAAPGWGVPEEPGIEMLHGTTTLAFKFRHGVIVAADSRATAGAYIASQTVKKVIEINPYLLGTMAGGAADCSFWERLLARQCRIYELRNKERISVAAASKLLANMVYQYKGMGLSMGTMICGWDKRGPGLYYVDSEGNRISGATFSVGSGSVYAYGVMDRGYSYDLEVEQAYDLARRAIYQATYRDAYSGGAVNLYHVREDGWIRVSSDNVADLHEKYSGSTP
# Assay: Inhibition of chymotrypsin-like activity of human 20S proteasome beta5 subunit at 50 uM using Suc-LLVY-Glo as substrate incubated for 2 hrs followed by substrate addition and measured for 10 mins by bioluminescent assay relative to control
# Details: time 130.0 min
# In short: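 Human constitutive 20S proteasome (1 µg/mL) was incubated with compound for 2 h at 25 °C in 10 mM HEPES pH 7.6 with 1% DMSO final. Suc-LLVY-Glo substrate was then added, and luminescence was read over 10 min. Inhibition rate was calculated against the uninhibited signal.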
row,Structure (SMILES),inhibition [%]
1,COC[C@H](NC(=O)[C@H](CC(=O)NCC(C)C)NS(=O)(=O)c1ccc(C)cc1)C(=O)N[C@@H](CC(C)C)C(=O)c1ccco1,> 50
2,COC[C@H](NC(=O)[C@H](Cc1ccccc1)NC(=O)OC(C)(C)C)C(=O)N[C@@H](CC(C)C)C(=O)c1ccco1,> 50
3,COc1ccc(C[C@H](NC(=O)[C@H](Cc2ccccc2)NC(=O)c2ccccc2Br)C(=O)N[C@@H](CC(C)C)C(=O)c2ccco2)cc1,> 50
4,COC[C@H](NC(=O)[C@H](Cc1ccc(OC)cc1)NC(=O)OC(C)(C)C)C(=O)N[C@@H](CC(C)C)C(=O)c1ccco1,> 50
5,Cc1ccc(S(=O)(=O)N[C@@H](CC(=O)NCC(C)(C)C)C(=O)N[C@@H](C)C(=O)N[C@@H](CC(C)C)C(=O)c2ccco2)cc1,> 50
6,CC(C)C[C@H](NC(=O)[C@H](C)NC(=O)[C@H](Cc1ccccc1)NC(=O)OC(C)(C)C)C(=O)c1ccco1,> 50
7,COc1ccc(C[C@H](NC(=O)[C@H](Cc2ccccc2)NC(=O)c2ccccc2[N+](=O)[O-])C(=O)N[C@@H](CC(C)C)C(=O)c2ccco2)cc1,> 50
8,COc1ccc(C[C@H](NS(=O)(=O)c2ccc(C)cc2)C(=O)N[C@@H](Cc2ccc(O)cc2)C(=O)N[C@@H](CC(C)C)C(=O)c2ccco2)cc1,> 50
9,COc1ccc(C[C@H](NC(=O)[C@H](Cc2ccccc2)NC(=O)c2ccccc2C)C(=O)N[C@@H](CC(C)C)C(=O)c2ccco2)cc1,> 50
10,Cc1ccc(S(=O)(=O)N[C@@H](CC(=O)NCC(C)C)C(=O)N[C@@H](C)C(=O)N[C@@H](CC(C)C)C(=O)c2ccco2)cc1,> 50
11,Cc1ccc(S(=O)(=O)N[C@@H](CC(=O)NCCC(C)C)C(=O)N[C@@H](C)C(=O)N[C@@H](CC(C)C)C(=O)c2ccco2)cc1,> 50
12,CC(C)C[C@H](NC(=O)[C@H](Cc1ccc(O)cc1)NC(=O)[C@H](Cc1ccc(Cl)cc1)NC(=O)OC(C)(C)C)C(=O)c1ccco1,> 50

# Target: T2, Proteasome Macropain subunit MB1 (Homo sapiens, UniProt P28074)
# T2 sequence (P28074 whole entry): T1 sequence (whole entry)
# Assay: Inhibition of chymotrypsin-like activity of human 20S proteasome beta5 subunit using Suc-LLVY-Glo as substrate incubated for 2 hrs followed by substrate addition and measured for 10 mins by bioluminescent assay
# Details: not given
# In short: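 Human constitutive 20S proteasome (1 μg/mL) was combined with compound serially diluted in 10 mM HEPES pH 7.6, with final DMSO 1% (v/v). After 2 h at 25 °C, Suc-LLVY-Glo (CT-L), Z-LRR-Glo (T-L) or Z-nLPnLD-Glo (C-L) reagent was added. Luminescence was read over 10 min, and IC50 was taken from inhibition rates.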
row,Structure (SMILES),IC50 [µM]
1,COC[C@H](NC(=O)[C@H](CC(=O)NCC(C)C)NS(=O)(=O)c1ccc(C)cc1)C(=O)N[C@@H](CC(C)C)C(=O)c1ccco1,0.68
2,COC[C@H](NC(=O)[C@H](Cc1ccccc1)NC(=O)OC(C)(C)C)C(=O)N[C@@H](CC(C)C)C(=O)c1ccco1,14.3
3,COc1ccc(C[C@H](NC(=O)[C@H](Cc2ccccc2)NC(=O)c2ccccc2Br)C(=O)N[C@@H](CC(C)C)C(=O)c2ccco2)cc1,> 50
4,COC[C@H](NC(=O)[C@H](Cc1ccc(OC)cc1)NC(=O)OC(C)(C)C)C(=O)N[C@@H](CC(C)C)C(=O)c1ccco1,5.86
5,Cc1ccc(S(=O)(=O)N[C@@H](CC(=O)NCC(C)(C)C)C(=O)N[C@@H](C)C(=O)N[C@@H](CC(C)C)C(=O)c2ccco2)cc1,5.63
6,CC(C)C[C@H](NC(=O)[C@H](C)NC(=O)[C@H](Cc1ccccc1)NC(=O)OC(C)(C)C)C(=O)c1ccco1,45.6
7,COc1ccc(C[C@H](NC(=O)[C@H](Cc2ccccc2)NC(=O)c2ccccc2[N+](=O)[O-])C(=O)N[C@@H](CC(C)C)C(=O)c2ccco2)cc1,7.26
8,COc1ccc(C[C@H](NS(=O)(=O)c2ccc(C)cc2)C(=O)N[C@@H](Cc2ccc(O)cc2)C(=O)N[C@@H](CC(C)C)C(=O)c2ccco2)cc1,0.54
9,COc1ccc(C[C@H](NC(=O)[C@H](Cc2ccccc2)NC(=O)c2ccccc2C)C(=O)N[C@@H](CC(C)C)C(=O)c2ccco2)cc1,3.19
10,Cc1ccc(S(=O)(=O)N[C@@H](CC(=O)NCC(C)C)C(=O)N[C@@H](C)C(=O)N[C@@H](CC(C)C)C(=O)c2ccco2)cc1,3.12
11,Cc1ccc(S(=O)(=O)N[C@@H](CC(=O)NCCC(C)C)C(=O)N[C@@H](C)C(=O)N[C@@H](CC(C)C)C(=O)c2ccco2)cc1,6.3
12,CC(C)C[C@H](NC(=O)[C@H](Cc1ccc(O)cc1)NC(=O)[C@H](Cc1ccc(Cl)cc1)NC(=O)OC(C)(C)C)C(=O)c1ccco1,7.26

# Target: T1, Proteasome Macropain subunit MB1 (Homo sapiens)
# Assay: Reversible inhibition of human 20S proteasome beta5 subunit assessed as residual enzyme activity using Suc-LLVY-Glo as substrate preincubated for 2 hrs followed by compound washout and further incubated for 4 hrs followed by substrate addition and measured after 10 mins by bioluminescent assay relative to control
# Details: not given
# In short: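 Human 20S proteasome (8 μg/mL) was pre-incubated with inhibitor for 2 h at 25 °C. Samples were then washed five times in assay buffer on 100 kDa cut-off centrifugal filters (14,000 g, 5 min each) and recovered. After a further 4 h at 25 °C, Suc-LLVY-Glo was added and luminescence was read after 10 min. Unwashed samples held an extra 4 h served as the standard.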
row,Structure (SMILES),Activity [%]
1,CC(C)C[C@H](NC(=O)[C@H](Cc1ccccc1)NC(=O)c1cnccn1)B(O)O,80

# Tested on: A-375
# Assay: Cytotoxicity against human A-375 cells assessed as reduction in cell viability after 72 hrs by Cell Titer-Glo assay
# Assay type: functional, cell-based
# Details: A-375, 72 h
# In short: (§1)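 Cells were cultured in their respective media with 10% FBS, seeded from log phase at 1000 cells/well, and given compound after 18–24 h. After 72 h, an equal volume of CellTiter-Glo reagent was added and luminescence was read at 37 °C. IC50 came from dose-response curve fits; values are mean ± SD of three independent experiments, each in biological triplicate.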
row,Structure (SMILES),IC50 [µM]
1,COC[C@H](NC(=O)[C@H](CC(=O)NCC(C)C)NS(=O)(=O)c1ccc(C)cc1)C(=O)N[C@@H](CC(C)C)C(=O)c1ccco1,2.61
2,COc1ccc(C[C@H](NS(=O)(=O)c2ccc(C)cc2)C(=O)N[C@@H](Cc2ccc(O)cc2)C(=O)N[C@@H](CC(C)C)C(=O)c2ccco2)cc1,3.87

# Tested on: BGC-823
# Assay: Cytotoxicity against human BGC-823 cells assessed as reduction in cell viability after 72 hrs by Cell Titer-Glo assay
# Assay type: functional, cell-based
# Details: BGC-823, 72 h
# In short: as §1
row,Structure (SMILES),IC50 [µM]
1,COC[C@H](NC(=O)[C@H](CC(=O)NCC(C)C)NS(=O)(=O)c1ccc(C)cc1)C(=O)N[C@@H](CC(C)C)C(=O)c1ccco1,3.96
2,COc1ccc(C[C@H](NS(=O)(=O)c2ccc(C)cc2)C(=O)N[C@@H](Cc2ccc(O)cc2)C(=O)N[C@@H](CC(C)C)C(=O)c2ccco2)cc1,8.37

# Tested on: HeLa
# Assay: Cytotoxicity against human HeLa cells assessed as reduction in cell viability after 72 hrs by Cell Titer-Glo assay
# Assay type: functional, cell-based
# Details: not given
# In short: as §1
row,Structure (SMILES),IC50 [µM]
1,COC[C@H](NC(=O)[C@H](CC(=O)NCC(C)C)NS(=O)(=O)c1ccc(C)cc1)C(=O)N[C@@H](CC(C)C)C(=O)c1ccco1,2.47
2,COc1ccc(C[C@H](NS(=O)(=O)c2ccc(C)cc2)C(=O)N[C@@H](Cc2ccc(O)cc2)C(=O)N[C@@H](CC(C)C)C(=O)c2ccco2)cc1,6.35

# Tested on: A549
# Assay: Cytotoxicity against human A549 cells assessed as reduction in cell viability after 72 hrs by Cell Titer-Glo assay
# Assay type: functional, cell-based
# Details: A549, 72 h
# In short: as §1
row,Structure (SMILES),IC50 [µM]
1,COC[C@H](NC(=O)[C@H](CC(=O)NCC(C)C)NS(=O)(=O)c1ccc(C)cc1)C(=O)N[C@@H](CC(C)C)C(=O)c1ccco1,17.6
2,COc1ccc(C[C@H](NS(=O)(=O)c2ccc(C)cc2)C(=O)N[C@@H](Cc2ccc(O)cc2)C(=O)N[C@@H](CC(C)C)C(=O)c2ccco2)cc1,13.1

# Tested on: not listed separately
# Assay: Cytotoxicity against human PC3M1E8 cells assessed as reduction in cell viability after 72 hrs by Cell Titer-Glo assay
# Assay type: functional, cell-based
# Details: PC3M1E8, 72 h
# In short: as §1
row,Structure (SMILES),IC50 [µM]
1,COC[C@H](NC(=O)[C@H](CC(=O)NCC(C)C)NS(=O)(=O)c1ccc(C)cc1)C(=O)N[C@@H](CC(C)C)C(=O)c1ccco1,3.73
2,COc1ccc(C[C@H](NS(=O)(=O)c2ccc(C)cc2)C(=O)N[C@@H](Cc2ccc(O)cc2)C(=O)N[C@@H](CC(C)C)C(=O)c2ccco2)cc1,4.98

# Tested on: HCT-116
# Assay: Cytotoxicity against human HCT-116 cells assessed as reduction in cell viability after 72 hrs by Cell Titer-Glo assay
# Assay type: functional, cell-based
# Details: HCT-116, 72 h
# In short: as §1
row,Structure (SMILES),IC50 [µM]
1,COC[C@H](NC(=O)[C@H](CC(=O)NCC(C)C)NS(=O)(=O)c1ccc(C)cc1)C(=O)N[C@@H](CC(C)C)C(=O)c1ccco1,1.67
2,COc1ccc(C[C@H](NS(=O)(=O)c2ccc(C)cc2)C(=O)N[C@@H](Cc2ccc(O)cc2)C(=O)N[C@@H](CC(C)C)C(=O)c2ccco2)cc1,3.52

# Tested on: HEK293
# Assay: Cytotoxicity against human HEK293 cells assessed as reduction in cell viability after 72 hrs by Cell Titer-Glo assay
# Assay type: cell-based
# Details: HEK293, 72 h
# In short: as §1
row,Structure (SMILES),IC50 [µM]
1,COC[C@H](NC(=O)[C@H](CC(=O)NCC(C)C)NS(=O)(=O)c1ccc(C)cc1)C(=O)N[C@@H](CC(C)C)C(=O)c1ccco1,> 50
2,COc1ccc(C[C@H](NS(=O)(=O)c2ccc(C)cc2)C(=O)N[C@@H](Cc2ccc(O)cc2)C(=O)N[C@@H](CC(C)C)C(=O)c2ccco2)cc1,> 50

# Tested on: HT-29
# Assay: Cytotoxicity against human HT-29 cells assessed as reduction in cell viability after 72 hrs by Cell Titer-Glo assay
# Assay type: functional, cell-based
# Details: HT-29, 72 h
# In short: as §1
row,Structure (SMILES),IC50 [µM]
1,COC[C@H](NC(=O)[C@H](CC(=O)NCC(C)C)NS(=O)(=O)c1ccc(C)cc1)C(=O)N[C@@H](CC(C)C)C(=O)c1ccco1,4.85
2,COc1ccc(C[C@H](NS(=O)(=O)c2ccc(C)cc2)C(=O)N[C@@H](Cc2ccc(O)cc2)C(=O)N[C@@H](CC(C)C)C(=O)c2ccco2)cc1,5.4

# Tested on: HCT-116
# Assay: Cell cycle arrest in human HCT-116 cells assessed as accumulation at G1 phase at 1 uM after 24 hrs by propidium iodide staining based flow cytometric analysis (reference value: 29%)
# Assay type: functional
# Details: not given
row,Structure (SMILES),Activity [%]
1,COC[C@H](NC(=O)[C@H](CC(=O)NCC(C)C)NS(=O)(=O)c1ccc(C)cc1)C(=O)N[C@@H](CC(C)C)C(=O)c1ccco1,27
2,COc1ccc(C[C@H](NS(=O)(=O)c2ccc(C)cc2)C(=O)N[C@@H](Cc2ccc(O)cc2)C(=O)N[C@@H](CC(C)C)C(=O)c2ccco2)cc1,24

# Tested on: HCT-116
# Assay: Cell cycle arrest in human HCT-116 cells assessed as accumulation at S phase at 1 uM after 24 hrs by propidium iodide staining based flow cytometric analysis (reference value: 50%)
# Assay type: functional
# Details: not given
row,Structure (SMILES),Activity [%]
1,COC[C@H](NC(=O)[C@H](CC(=O)NCC(C)C)NS(=O)(=O)c1ccc(C)cc1)C(=O)N[C@@H](CC(C)C)C(=O)c1ccco1,30
2,COc1ccc(C[C@H](NS(=O)(=O)c2ccc(C)cc2)C(=O)N[C@@H](Cc2ccc(O)cc2)C(=O)N[C@@H](CC(C)C)C(=O)c2ccco2)cc1,25

# Tested on: HCT-116
# Assay: Cell cycle arrest in human HCT-116 cells assessed as accumulation at G2/M phase at 1 uM after 24 hrs by propidium iodide staining based flow cytometric analysis (reference value: 21%)
# Assay type: functional
# Details: not given
row,Structure (SMILES),Activity [%]
1,COC[C@H](NC(=O)[C@H](CC(=O)NCC(C)C)NS(=O)(=O)c1ccc(C)cc1)C(=O)N[C@@H](CC(C)C)C(=O)c1ccco1,43
2,COc1ccc(C[C@H](NS(=O)(=O)c2ccc(C)cc2)C(=O)N[C@@H](Cc2ccc(O)cc2)C(=O)N[C@@H](CC(C)C)C(=O)c2ccco2)cc1,51
